# According to publication PMC11402745 (Heliyon, 2024):
# Where two headings read alike, the source gives them in different places.
# Tests used:
# [1] = test system: Escherichia coli TISTR1984; assay: Agar disc diffusion, E. coli; assay type: cell-based; details: E. coli TISTR 1984; extracts 500 mg/mL on disc; 37 °C, 24 h
# Summary of the method: (§1)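 Bacteria suspended in 0.85 % saline to McFarland 0.5 (1.5 × 10^8 CFU/mL) and swabbed onto Mueller–Hinton agar. Sterile paper discs loaded with 10 μL of 500 mg/mL extract. Chloramphenicol positive control, DMSO negative control. Plates incubated aerobically at 37 °C for 24 h. Inhibition zones measured in mm with calipers; three independent experiments, mean ± SEM.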
# [2] = test system: Staphylococcus aureus TISTR746; assay: Agar disc diffusion, S. aureus; assay type: cell-based; details: S. aureus TISTR 746; extracts 500 mg/mL on disc; 37 °C, 24 h
# Summary of the method: as §1
# [3] = DPPH free radical scavenging assay; details: at 1 mg/mL
# Summary of the method: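 Test compound mixed with 150 μM DPPH reagent, shaken immediately, then held 30 min in the dark at room temperature. Absorbance read at 520 nm. Trolox served as standard and positive control. Three independent experiments, mean ± SEM, one-way ANOVA vs diluent control.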
# [4] = ABTS free radical scavenging assay; details: at 0.5 mg/mL
# Summary of the method: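 Free-radical scavenging measured by mixing ABTS working solution with test compound, then incubating 10 min in the dark at room temperature. Absorbance read at 734 nm. Trolox served as standard and positive control. Three independent experiments, mean ± SEM, one-way ANOVA vs diluent control.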
# [5] = test system: MCF10A cells; assay: MTT cell viability, MCF10A; assay type: cell-based, human
# Summary of the method: (§2)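 Cells grown in DMEM/10 % FBS at 37 °C, 5 % CO2, seeded at 5 × 10^3 cells/well and left 24 h. Exposed to extracts (0–400 µg/mL) or cisplatin (0–400 µM) for 24, 48 or 72 h. MTT added for 2 h at 37 °C, formazan dissolved in DMSO, OD read at 570 nm. % viability and IC50 derived; three independent experiments, mean ± SEM.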
# [6] = test system: MCF-7 cells; assay: Clonogenic cell survival assay, MCF-7; assay type: cell-based, human; details: cisplatin 100 μM, 24 h, p < 0.05 vs control
# Summary of the method: (§3)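 Cells grown in DMEM/10 % FBS at 37 °C, 5 % CO2, seeded at 2 × 10^5 cells/well and left 24 h. Test compound or cisplatin added for 24 h. Cells trypsinised and reseeded at 1 × 10^3 cells/well without drug for 8–10 days. Fixed in cold methanol 45 min, stained with 0.5 % crystal violet 45 min. Colonies counted by light microscopy as % of untreated control; n = 3, one-way ANOVA.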
# [7] = test system: HEK293T cells; assay: MTT cell viability, HEK293T; assay type: cell-based, human
# Summary of the method: as §2
# [8] = test system: MCF-7 cells; assay: MTT cell viability, MCF-7; assay type: cell-based, human; details: MCF-7, MTT
# Summary of the method: as §2
# [9] = test system: MDA-MB-231 cells; assay: Clonogenic cell survival assay, MDA-MB-231; assay type: cell-based, human; details: cisplatin 100 μM, 24 h, p < 0.0001 vs control
# Summary of the method: as §3
# [10] = test system: MDA-MB-231 cells; assay: MTT cell viability, MDA-MB-231; assay type: cell-based, human; details: MDA-MB-231, MTT
# Summary of the method: as §2
# [11] = test system: RAW264.7 cells; assay: MTT cell viability, RAW264.7; assay type: cell-based, mouse; details: RAW cells, 24 h, compared to untreated cells
# Summary of the method: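 RAW264.7 macrophages grown in DMEM/10 % FBS at 37 °C, 5 % CO2. Exposed 24 h to dexamethasone (0–100 μM) or LPS (0–100 ng/mL). Viability expressed relative to untreated cells.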
molecule,measurement,setting,value
"O=C(N[C@H](CO)[C@H](O)c1ccc([N+](=O)[O-])cc1)C(Cl)Cl [CHL, Chloramphenicol]",ZOI,[1],29.75 ± 0.35 mm
same,ZOI,[2],29.75 ± 1.77 mm
Cc1c(C)c2c(c(C)c1O)CCC(C)(C(=O)O)O2 (centres unmarked) [Trolox],DPPH radical inhibition rate,[3],98.02 ± 0.21%
same,ABTS radical inhibition rate,[4],69.92 ± 3.08%
N.N.[Cl][Pt][Cl] [cisplatin],IC50,"[5]; read-out: IC50 for 24 h, 24 h",74.3 ± 3.24 µM
same,IC50,"[5]; read-out: IC50 for 48 h, 48 h",37.2 ± 2.72 µM
same,IC50,"[5]; read-out: IC50 for 72 h, 72 h",26.2 ± 1.66 µM
same,colony formation,[6],significantly decreased
same,IC50,"[7]; read-out: IC50 for 24 h, 24 h",62.3 ± 3.1 µM
same,IC50,"[7]; read-out: IC50 for 48 h, 48 h",11.6 ± 1.3 µM
same,IC50,"[7]; read-out: IC50 for 72 h, 72 h",3.25 ± 0.88 µM
same,IC50,"[8]; read-out: IC50 for 24 h, 24 h",73.8 ± 3.24 µM
same,IC50,"[8]; read-out: IC50 for 48 h, 48 h",41.5 ± 2.8 µM
same,IC50,"[8]; read-out: IC50 for 72 h, 72 h",32.9 ± 2.63 µM
same,colony formation,[9],significantly decreased
same,IC50,"[10]; read-out: IC50 for 24 h, 24 h",46.7 ± 2.89 µM
same,IC50,"[10]; read-out: IC50 for 48 h, 48 h",44.7 ± 2.86 µM
same,IC50,"[10]; read-out: IC50 for 72 h, 72 h",33.3 ± 2.64 µM
C[C@@H]1C[C@H]2[C@@H]3CCC4=CC(=O)C=C[C@]4(C)[C@@]3(F)[C@@H](O)C[C@]2(C)[C@@]1(O)C(=O)CO [dexamethasone],cell viability,[11]; dexamethasone at 0–12.50 μM,unchanged
lipopolysaccharide [LPS],cell viability,[11]; LPS at 0–12.5 ng/mL,unchanged
